Experimental data: article PMC2873069 (The journal of maternal-fetal & neonatal medicine : the …, 2010)
“Also recorded” adds a separate entry of the source. Where two headings read alike, the source gives them in different places.

Key:
[1] = cited from earlier work; for pharmacologic activity: hepatic metabolites
[2] = cited from earlier work
[3] = tested on: term human placental lobule; assay type: in vitro ADME; conditions: for fetal/maternal concentration ratio: HSA 30 mg/ml
[4] = tested on: perfused placental tissue; assay: Effect of bupropion on placental tissue viability; parameters: species or system human; conditions: for effect on placental viability and functional parameters: 150 ng/ml and 450 ng/ml bupropion
placental tissue enzymes = assay: Metabolism of bupropion by placental tissue during perfusion; conditions: end of 4 hours of perfusion
[5] = assay type: physicochemical
Procedure, shortened: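 Test compound as the [3H] form recirculated for 4 h through the closed perfusion circuit (glassware, teflon tubing, tygon peristaltic-pump tubing) without placenta, in M199 with dextran 40, heparin, gentamicin, sulfamethoxazole and trimethoprim at 37 °C. Run without and with human serum albumin at 30 mg/mL. Loss of radiolabel from the medium was tracked over 4 h.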

[6] = bupropion 150 ng/mL, 4 hours of perfusion
[7] = bupropion 450 ng/mL, 4 hours of perfusion
[8] = end of 4-hour perfusion, independent of initial concentration

C[C@H]1NC(C)(C)CO[C@]1(O)c1cccc(Cl)c1 [hydroxybupropion]
pharmacologic activity relative to the parent compound ([1]; hepatic metabolite): ~50%

Cc1cc(=O)n(-c2ccccc2)n1C [AP, antipyrine]
binding to plasma proteins and human serum albumin [2]: minimal binding | transplacental transfer to the fetal circuit ([3]; antipyrine 20 μg/mL co-transfused marker, 4 hours): approximately 50%

CC(NC(C)(C)C)C(O)c1cccc(Cl)c1 (centres unmarked) [erythrohydrobupropion]
pharmacologic activity [1]: very low activity

CC(NC(C)(C)C)C(=O)c1cccc(Cl)c1 (centres unmarked) [bupropion]
octanol/water partition coefficient ([2]; no reference given): 3.21 | pKa ([2]; no reference given): 7.6 | effect on placental viability and functional parameters [4]: did not affect; also recorded: do not adversely affect | O2 consumption, % of control period [4, 6]: 114 ± 37% | O2 consumption, experimental period [4, 6]: 6.6 ± 1.6 mL/min/kg | O2 transfer, % control period [4, 6]: 56 ± 21% | O2 transfer, experimental period [4, 6]: 0.22 ± 0.1 mL/min/kg | O2 consumption, % of control period [4, 7]: 98 + 38% | O2 consumption, experimental period [4, 7]: 3.7 + 1.2 mL/min kg | O2 transfer, % control period [4, 7]: 43 + 16% | release of hCG at the end of the experimental period (control period = 100%) ([4]; bupropion transfused in presence of HSA): 94 ± 12% | decline in concentration in the maternal circuit (shape) ([3]; 150 ng/ml, 4 hours): biphasic | time at which equilibrium was achieved in the fetal circuit ([3]; 150 ng/ml, from time 0): 180 min | fetal circuit concentration as % of initial concentration ([3]; 450 ng/ml, end of 4 hours): 23 ± 2% | fetal/maternal concentration ratio ([3]; bupropion 150 ng/ml in maternal circuit, end of 4-hour perfusion): 1.07 ± 0.22 | fetal/maternal concentration ratio ([3]; bupropion 450 ng/ml in maternal circuit, end of 4-hour perfusion): 1.00 ± 0.14 | fraction of drug remaining in the maternal circuit [3, 8]: 32 ± 5% | fraction of drug retained by placental tissue [3, 8]: 48 ± 6% | concentration in the fetal circuit at the end of the experiment ([3]; initial maternal concentration 150 ng/ml, 4 hours): 35 ± 4 ng/mL | concentration in the fetal circuit at the end of the experiment ([3]; initial maternal concentration 450 ng/ml, 4 hours): 104 ng/mL

C[C@H](NC(C)(C)C)[C@@H](O)c1cccc(Cl)c1 [threohydrobupropion]
effect on placental viability and functional parameters [4]: do not adversely affect | pharmacologic activity [1]: very low activity | ratio of metabolite to parent drug in placental tissue (placental tissue enzymes): 0.06 | ratio of metabolite to parent drug in the fetal circuit (placental tissue enzymes): 0.07 | ratio of metabolite to parent drug in the maternal circuit (placental tissue enzymes): 0.08

[^3H]-bupropion
binding to glassware and teflon tubing ([5]; 4 hours recirculation in absence of placenta): negligible | decline of initial amount in the medium ([5]; 4 hours recirculation in absence of placenta, no HSA): 40% | reduction of binding to tygon tubing ([5]; after addition of 30 mg/mL HSA to the perfusion medium): 25%
